ChEMBL document CHEMBL1159009, “Anti-influenza virus effect of some propolis constituents and their analogues (esters of substituted cinnamic acids)” (J Nat Prod, 1992)
Values after ≈ are worked out from the molar mass of the structure shown.

Tests used:
Influenza A virus H3N2 [1] = experiment: microbe, parasite or virus in culture; assay type: functional, Influenza A virus (A/Hong Kong/1/1968(H3N2)), Chorioallantoic membrane; details: 48 h
Influenza A virus = experiment: microbe, parasite or virus in culture; assay type: functional, Chorioallantoic membrane; details: A/Puerto Rico/8/1934(H1N1), 48 h
[2] = Toxicity in hen chorioallantoic membrane assessed as maximum tolerable concentration causing no morphological changes; parameters: species or system Gallus gallus; details: chicken, read-out: Activity
Method in brief: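 Surviving chorioallantoic membrane cultures (membranes only) from 11-13-day-old embryonated hen's eggs were exposed to increasing concentrations and followed for 72 h. MTC was the highest concentration causing no morphological changes in the CAM.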

Influenza A virus H3N2 [3] = assay type: functional, Influenza A virus (A/Hong Kong/1/1968(H3N2)), Chorioallantoic membrane
Influenza A virus H3N2 [4] = assay type: functional, Influenza A virus (A/Hong Kong/1/1968(H3N2)), Chorioallantoic membrane; remark: listed apart in the source
Influenza A virus H3N2 [5] = assay type: functional, Influenza A virus (A/Hong Kong/1/1968(H3N2)), Chorioallantoic membrane; remark: listed apart in the source
Influenza A virus H3N2 [6] = assay type: functional, Influenza A virus (A/Hong Kong/1/1968(H3N2)), Chorioallantoic membrane; remark: listed apart in the source
Influenza A virus H3N2 [7] = assay type: functional, Influenza A virus (A/Hong Kong/1/1968(H3N2)), Chorioallantoic membrane; remark: listed apart in the source
Influenza A virus H3N2 [8] = assay type: functional, Influenza A virus (A/Hong Kong/1/1968(H3N2)), Chorioallantoic membrane; remark: listed apart in the source
Influenza A virus H3N2 [9] = assay type: functional, Influenza A virus (A/Hong Kong/1/1968(H3N2)), Chorioallantoic membrane; remark: listed apart in the source
Influenza A virus H3N2 [10] = experiment: Antiviral activity against influenza A virus (A/Hong Kong/1/1968(H3N2)) infected in hen eggs assessed as hemagglutinination titre level at 1 mg/ml; assay type: functional
Method in brief: (§1)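 11-day-old embryonated hen's eggs received 0.2 ml of substance 1 h before infection with A/Hong Kong/1/68 (H3N2) from allantoic fluid. Read-out was the mean geometrical hemagglutination titer, compared with a virus control for each dose.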

Influenza A virus H3N2 [11] = experiment: Antiviral activity against influenza A virus (A/Hong Kong/1/1968(H3N2)) infected in hen eggs assessed as hemagglutinination titre level at 2.5 mg/ml; assay type: functional
Method in brief: as §1

Influenza A virus H3N2 [12] = experiment: Antiviral activity against influenza A virus (A/Hong Kong/1/1968(H3N2)) infected in hen eggs assessed as hemagglutinination titre level at 5 mg/ml; assay type: functional
Method in brief: as §1

[13] = Toxicity in hen egg assessed as maximum tolerable concentration causing no morphological changes; parameters: species or system Gallus gallus; details: chicken, read-out: Activity

Row | SMILES | MIC (Influenza A virus H3N2 [1]) | MIC (Influenza A virus) | MNTC [2] | other results
1 | COc1cc(/C=C/C(=O)OCCc2ccccc2)ccc1O | > 50 µg/mL | > 50 µg/mL | 50 µg/mL | –
2 | CC(C)CCOC(=O)/C=C/c1ccc(O)c(O)c1 | 25 µg/mL (≈ 99.9 µM) | 25 µg/mL (≈ 99.9 µM) | 50 µg/mL | –
3 | O=C(/C=C/c1ccc(O)c(O)c1)OCc1ccccc1 [BENZYL CAFFEATE] | 25 µg/mL (≈ 92.5 µM) | > 50 µg/mL | 50 µg/mL | –
4 | COc1cc(/C=C/C(=O)OCc2ccccc2)ccc1O [BENZYL FERULATE] | > 50 µg/mL | > 50 µg/mL | 50 µg/mL | –
5 | O=C(/C=C/c1ccc(O)c(O)c1)OCCc1ccccc1 [CAFFEIC ACID PHENETHYL ESTER] | 25 µg/mL (≈ 87.9 µM) | 50 µg/mL (≈ 176 µM) | 50 µg/mL | –
6 | COc1cc(/C=C/C(=O)OCCC(C)C)ccc1O [ISOPENTYL FERULATE] | 50 µg/mL (≈ 189 µM) | > 200 µg/mL | 400 µg/mL | log10CCID50 (Influenza A virus H3N2 [3]): 3; log10CCID50 (Influenza A virus H3N2 [4]): 1.5; log10CCID50 (Influenza A virus H3N2 [5]): 1.5; log10CCID50 (Influenza A virus H3N2 [6]): <1; deltalog10CCID50 (Influenza A virus H3N2 [7]): 2; deltalog10CCID50 (Influenza A virus H3N2 [8]): 2; deltalog10CCID50 (Influenza A virus H3N2 [9]): >2.5; Activity (Influenza A virus H3N2 [10]): 9.4; Activity (Influenza A virus H3N2 [11]): 7.35; Activity (Influenza A virus H3N2 [12]): 6.45; MNTC [13]: 10000 µg/mL
